Screening data deposited in PubChem BioAssay by several laboratories.
KCNQ1 inh – human KCNQ1 channel inhibition; CHO-K1 KCNQ1, FluxOR thallium flux fluorescence; hits give high values; B-score at 10 µM; 310,000 tested, 1.3% active; AID 2642;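 active = compounds whose thallium flux B-score, printed positive for inhibition, exceeds three library SD while starting fluorescence stays within three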;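 note: channel opened by potassium depolarization with thallium stimulus after 20 min compound exposure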
KCNK3 block – human KCNK3 channel inhibition, primary screen; O14649; CHO-KCNK3 thallium flux, FluxOR fluorescence; hits give low values; B-score at 10 µM; 340,000 tested, 0.84% active; AID 602410;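 active = B-score under library mean minus 4 SD, starting fluorescence ratio at most library mean plus 5 SD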;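 note: more negative B-score means stronger inhibition of thallium flux through KCNK3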
Target sequence (O14649 whole entry, looked up): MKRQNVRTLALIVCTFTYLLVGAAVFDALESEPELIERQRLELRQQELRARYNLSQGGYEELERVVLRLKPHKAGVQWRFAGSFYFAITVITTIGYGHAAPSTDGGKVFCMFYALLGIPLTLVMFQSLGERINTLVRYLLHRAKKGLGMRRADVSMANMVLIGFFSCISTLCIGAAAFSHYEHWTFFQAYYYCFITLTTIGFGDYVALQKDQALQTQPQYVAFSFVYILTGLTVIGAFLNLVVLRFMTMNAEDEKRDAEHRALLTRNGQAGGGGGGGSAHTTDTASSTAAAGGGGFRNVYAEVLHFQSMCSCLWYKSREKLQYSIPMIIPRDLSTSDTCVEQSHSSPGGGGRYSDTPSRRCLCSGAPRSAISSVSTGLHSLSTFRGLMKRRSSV
KCNK9 inh – inhibitors of human KCNK9 two-pore domain potassium channel; 310,000 tested, 1.2% active; B-score at 10 µM; HEK293 KCNK9, FluxOR thallium flux fluorescence; hits give low values; Q9NPC2;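 active = ratio B-score over 3 SD below the library mean, with starting fluorescence within 5 SD of its mean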;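 note: negative B-score means less thallium flux so channel inhibition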
KCNQ1 pot – potentiates or activates the human KCNQ1 potassium channel | AID 2648 | 310,000 tested, 0.35% active | CHO-K1 KCNQ1, thallium flux FluxOR fluorescence; hits give high values | P51787 | B-score at 10 µM;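 active = fluorescence ratio B-score, a plate-corrected score, at least three library SD, with initial intensity B-score within 5 SD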
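System: CHO-K1 cells stably expressing KCNQ1 / Medium: assay buffer for compound exposure, DMSO matched across wells / Reagent: thallium- and potassium-containing depolarizing buffer / Compound: one concentration, matched DMSO / Incubation: 20 min compound pretreatment at room temperature / Measured by: kinetic FluxOR fluorescence, 10 s baseline plus 110 s post-stimulus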
Cl transport mod – modulators of human KCC2 chloride dependent transport; Q9H2X9; KCC2 cells, thallium flux FluoZin-2 fluorescence; B-score of Tl+ flux slope (higher = more flux/activation; lower = inhibition) at 10 µM; 190,000 tested, 2.2% active;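 active = thallium flux slope and its plate-corrected score both differing from the plate sample mean at a set confidence after two filtering rounds, in either direction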;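 note: slope of fluorescence scaled to starting intensity during 10 to 20 s after thallium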
hERG protect – hERG (human) protection from proarrhythmic block; Q12809; CHO-hERG, FluxOR thallium flux, dofetilide IC70 present; activation (rescue from dofetilide block), less the hit threshold, % at 10 µM; 310,000 tested, 0.51% active; AID 1511;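 active = activation above the mean of controls blocked by dofetilide plus 5 SD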;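 note: thallium influx through hERG after potassium depolarization seen as dye fluorescence rise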
KCNK3 confirm – human KCNK3 channel inhibition, confirmation assay. shares compounds with KCNK3 block. CHO-KCNK3 thallium flux, FluxOR fluorescence; 0% buffer, 100% carvedilol maximal block. ratio percent of control, % at 10 µM. 2,400 tested, 99% active. AID 651638;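 active = ratio percent of control, averaged over triplicates, above buffer control mean plus 5 SD, cut at about 64% in these data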;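 note: ratio is the fluorescence rise from min to max over baseline after thallium stimulus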
KCNK3 uninduced – counter-screen for KCNK3 inhibitors: effect in non-induced cells | shares compounds with KCNK3 block | non-induced KCNK3 parental cells, FluxOR thallium flux; hits give low values | thallium flux ratio (lower = more inhibition) at 10 µM | 2,400 tested, 40% active | AID 651747;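 active = thallium flux ratio, averaged over three wells, more than 5 SD below the buffer control mean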;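 note: host cells are CHO cells without KCNK3 induction; ratio is peak minus trough fluorescence over baseline then normalized to buffer controls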
The depositor's hits bear a star; i = inactive; · = no result given. Most compounds without a hit are left out; they make up all but 4.1% or so of the library.

SMILES | KCNQ1 inh | KCNK3 block | KCNK9 inh | KCNQ1 pot | Cl transport mod | hERG protect | KCNK3 confirm | KCNK3 uninduced
CCOC(=O)C1CCN(C(=O)C2CCN(S(=O)(=O)c3cccc4nsnc34)CC2)CC1 | i | i | i | i | · | -9 | · | ·
CCC(=O)Nc1cccc(NC(=S)NC(=O)c2cccc(C)c2)c1 | i | i | i | i | 0.39 | -11 | · | ·
COC(=O)CSc1nc2ccccn2c(=O)c1C=O | i | i | i | i | -0.21 | -18 | · | ·
Cc1nn(Cc2ccccc2Cl)c(C)c1NC(=O)NC12CC3CC(CC(C3)C1)C2 | i | -8.9* | i | i | 0.33 | -9 | 119* | 0.14*
O=C(NCCCN1CCOCC1)c1ccc(/C=C2\Oc3ccccc3N(Cc3ccccc3F)C2=O)cc1 | i | i | i | i | · | -12 | · | ·
c1ccc(CNc2nc(N3CCN(Cc4ccccc4)CC3)nc3ccccc23)cc1 | 12* | -10* | i | i | -0.68 | -28 | 113* | i
Cc1ccccc1C(=O)NC(=S)Nc1ccccc1C(=O)O | i | i | i | i | -0.51 | -10 | · | ·
O=C(Nc1ccccc1)N1N=CCC1c1ccccc1 (stereo not drawn) | i | i | i | i | 0.46 | -6 | · | ·
C(=Cc1c[nH]c2ccccc12)c1nccc2ccccc12 | · | -14* | · | · | · | · | 167* | 0.044*
CSc1ccc(CNC(=O)CCn2ccc3cc(S(=O)(=O)N4CCCC4)ccc32)cc1 | i | -9.9* | i | i | · | -5 | 119* | 0.16*
COCC(=O)NC1CCN(S(=O)(=O)c2ccc(C(=O)O)cc2)CC1 | i | i | i | i | · | -10 | · | ·
O=C(CSc1nc2ccccc2s1)N1CCN(C(=O)c2ccco2)CC1 | i | i | i | i | -0.016 | -8 | · | ·
C=CCn1c(SCC(=O)Nc2ccc3c(c2)OCO3)nnc1-c1ccccc1O | i | i | i | i | · | -8 | · | ·
CCCCCn1c(N)c(-c2nc3ccccc3s2)c2c([N+](=O)[O-])nn(C)c(=O)c21 | 11* | -11* | i | i | 0.0096 | -43 | 102* | 0.15*
CN1CCN(C2Cc3cc(Cl)ccc3Sc3cc(F)ccc32)CC1 (stereo not drawn) | i | -10* | i | i | · | -13 | 144* | i
Cc1c(C(=O)OC(C)C)nnn1-c1nonc1N | i | i | i | i | 0.78 | -7 | · | ·
COc1ccc(NS(=O)(=O)NC(=O)c2cn(C)c3ccccc23)cc1 | i | i | i | i | · | -8 | · | ·
CC1CC2(CCCCC2)Nc2c1ccc1ccccc21 (stereo not drawn) | i | i | i | i | 1.1 | -13 | · | ·
CCOC1C(=O)NC(=O)N1Cc1ccccc1 (stereo not drawn) | i | -9.3* | i | i | · | -5 | 81* | i
O=C(Cn1cc([N+](=O)[O-])ccc1=O)NCC(=O)Nc1ccc(F)c(F)c1F | · | i | · | · | · | · | · | ·
Cc1cc(=O)oc2cc(NC(=O)c3ccccc3OC(F)F)ccc12 | i | -11* | i | i | · | -6 | 105* | i
Cc1ccc(S(=O)(=O)N(C)C)cc1NC(=O)C(C)N(C)CCOc1ccc(Cl)cc1 (stereo not drawn) | i | -9.4* | i | i | · | -10 | 79* | i
Cc1cc(C)c2c(CN3CCC(C)CC3)cc(=O)oc2c1C | i | -12* | i | i | · | -4 | 103* | i
O=C(C1CCCCC1)N1CCCc2ccccc21 | i | i | i | i | · | -2 | · | ·
CCCC(=O)Nc1nc2ccc(OCC)cc2s1 | i | i | i | i | -0.18 | -8 | · | ·
SMILES | KCNQ1 inh | KCNK3 block | KCNK9 inh | KCNQ1 pot | Cl transport mod | hERG protect | KCNK3 confirm | KCNK3 uninduced
COc1ccc(-n2c(=S)[nH]c3cc(C(=O)Nc4ccccc4OC)ccc3c2=O)c(OC)c1 | i | i | i | i | · | -2 | · | ·
CCC(=O)Nc1ccccc1Oc1ccccc1 | i | i | i | i | · | 0 | · | ·
O=C(Nc1ccc(O)c2c(=O)cc(-c3ccccc3Cl)oc12)c1ccccc1Cl | i | i | i | i | 0.23 | -3 | · | ·
COc1ccc(C(=O)OCc2cc(C)ccc2C)cc1S(=O)(=O)N1CCCC1 | · | -14* | · | · | · | · | 93* | i
CCC1Cc2c(nc(N)c3c(N)nc(N4CCCCC4)c(C#N)c23)O1 (stereo not drawn) | i | -9.6* | i | i | -1.7 | -3 | 97* | i
CCCC(CCC)C(=O)Nc1cccc(-c2cn3c(n2)SCC3)c1 | i | -8.7* | i | i | · | -6 | 99* | i
CC(C)(C)OC(=O)n1cc(/C=N/NC(=O)c2ccco2)c2ccccc21 | i | -9.2* | i | i | · | -9 | 108* | i
O=C(Cc1ccccc1F)Nc1nc(-c2ccc(F)cc2)cs1 | i | -11* | i | i | · | -5 | 126* | i
Oc1ccccc1-c1csc(-c2ccccc2)n1 | i | -9.1* | -6.6* | i | 0.02 | -9 | 115* | 0.14*
Cc1ccccc1N=Nc1c(C)[nH]n(-c2ccccc2)c1=O | · | · | · | · | 0.9 | · | · | ·
COc1ccc2c(C)cc(N3CCN(c4ccc(F)cc4)CC3)nc2c1 | i | -9.5* | i | i | 0.1 | -4 | 114* | i
Cc1ccsc1C(=O)NCCC(c1ccccc1)c1ccccc1 | i | -9* | i | i | 0.14 | -4 | 105* | i
C=CCOc1ccc(C(=O)n2cc(C(=O)OC)c3ccccc32)cc1 | i | -9.3* | i | i | · | -2 | 114* | i
COc1ccc(-c2csc3nc(-c4cccnc4)nc(Cl)c23)cc1OC | i | -8.7* | i | i | 0.71 | -15 | 101* | 0.15*
O=C1NC(=S)S/C1=C\c1cc2ccccc2nc1N1CCCCC1 | i | i | i | i | · | -6 | · | ·
c1ccc(-c2nc(N3CCCCCC3)nc(-n3ccnc3)n2)cc1 | i | -10* | -7* | i | -0.027 | -11 | 122* | i
O=c1c2ccccc2nc(COc2ccccc2)n1/N=C/c1ccc(O)cc1O | i | i | i | i | -0.064 | -21 | · | ·
